Consider 4 compounds from ChEMBL document CHEMBL1124216, “A novel class of potential central nervous system agents. 3-Phenyl-2-(1-piperazinyl)-5H-1-benzazepines” (1988).

SMILES strings stand for the structures.

Type in all cases: functional
Assay [1] concerns Mus musculus. Put plainly: Antiexploratory activity (EXPL) of mice determined by an antimex activity meter, 50 mg/kg of dose was administered perorally; Potent inhibition. Particulars: route oral.
Assay [2] concerns Mus musculus. Kind of assay: Antiexploratory activity (EXPL) of mice determined by an antimex activity meter, 10 mg/kg of dose was administered perorally; Moderate inhibition (51-71%). Particulars: route oral.
Assay [3] has as its system Mus musculus. Kind of assay: The homovanillic acid (HVA) levels in mouse brain at 10 mg/kg of dose. Put shortly: (§1)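 Mice dosed orally in 0.5% aqueous tragacanth; brains of five mice per compound pooled. Homovanillic acid measured in brain extracts and reported as brain level.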
Assay [4] relates to Mus musculus. Kind of assay: 3,4 -Dihydroxy phenylacetic acid (DOPAC) levels in mouse brain at 10 mg/kg dose. Summed up:
(§2)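 Male Std-ddY mice, 20-25 g, dosed orally with compound in 0.5% aqueous tragacanth. DOPAC was measured fluorometrically after purification by column chromatography on Sephadex G-10 and QAE-Sephadex. Brains from five mice per compound were pooled for each determination.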

Assay [5] relates to Mus musculus. Put plainly: 3,4 -Dihydroxy phenylacetic acid (DOPAC) levels in mouse brain at 50 mg/kg dose. Summed up: as §2
Another assay concerns Canis familiaris. Kind of assay: Inhibition of apomorphine induced emesis in dogs at 1 mg/kg of dose. Particulars: Canis lupus familiaris. Put shortly: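 Beagle dogs (10-15 kg), groups of three, given compound po in a gelatin capsule; 2 h later apomorphine hydrochloride 0.3 mg/kg sc. Vomiting counted for 1 h; mean inhibition as percent of control. ED50 is the dose giving 50% inhibition of emesis, by Litchfield-Wilcoxon.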

The test system of assay [6] is Mus musculus. Put plainly: Exploratory activity of mice determined by an antimex activity meter, 10 mg/kg of dose was administered perorally. Particulars: route oral.
In assay [7] the test system is Mus musculus. Put plainly: The homovanillic acid (HVA) levels in mouse brain at 50 mg/kg of dose. Summed up:
as §1

Assay [8] concerns Mus musculus. Kind of assay: Exploratory activity of mice determined by an antimex activity meter, 50 mg/kg of dose was administered perorally. The conditions noted are these: Mus musculus, po. Put shortly: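 Male Std-ddY mice (20-25 g), five per dose; compound in 0.5% aqueous tragacanth given orally. Two hours later each mouse placed in an Animex activity meter cage and locomotor activity counted for 3 min. Mean suppression expressed as percent inhibition of control; ED50 by Litchfield-Wilcoxon.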

The subject of assay [9] is Mus musculus. Kind of assay: Antitremorine activity(TRM) of mice after peroral administration of mg/kg of compound; No inhibition.
Assay [10] concerns Mus musculus. Kind of assay: Antireserpine activity (RES) of mice after peroral administration of mg/kg of compound; Slight inhibition (31-50%).
Assay [11] has as its system Mus musculus. Kind of assay: Antimaximal electroshock seizure activity was determined in mice when administered perorally. The conditions noted are these: po. A general note: Protection in the maximal electroshock model is a classic sign of anticonvulsant action.
In assay [12] the test system is Mus musculus. Kind of assay: Antiexploratory activity (EXPL) of mice determined by an antimex activity meter, mg/kg of dose was administered perorally; Slight inhibition (31-50%).
Assay [13] concerns Mus musculus. Kind of assay: Antimaximal electroshock seizure (MES) activity in mice after peroral administration of 100 mg/kg of compound; 0/5. The conditions noted are these: route oral.
Assay [14] concerns Mus musculus. Kind of assay: Antireserpine activity(RES) of mice after peroral administration of 50 mg/kg of compound; No inhibition. The conditions noted are these: route oral.
Assay [15] concerns Mus musculus. Put plainly: Antitremorine activity(TRM) of mice after peroral administration of 100 mg/kg of compound; No inhibition. Particulars: route oral.
Assay [16] has as its system Mus musculus. Kind of assay: Antiexploratory activity (EXPL) of mice determined by an antimex activity meter, 50 mg/kg of dose was administered perorally; Slight inhibition (31-50%). The conditions noted are these: route oral.
Assay [17] relates to Mus musculus. Kind of assay: Antiexploratory activity (EXPL) of mice determined by an antimex activity meter, 100 mg/kg of dose was administered perorally; No inhibition. The conditions noted are these: route oral.
The test system of assay [18] is Mus musculus. Put plainly: Antireserpine activity (RES) of mice after peroral administration of 100 mg/kg of compound; […]. Particulars: route oral.

For orientation: inhibition in vivo means the share of the control response that was lost under treatment. A lower inhibition in vivo goes with little suppression. The term Inhibition denotes how much of the control response was suppressed. The low end stands for little suppression, the high end for strong suppression. A word on the ED50: it is the dose that gives a 50% effect, or the effect in half of the subjects. A higher ED50 goes with a need for a large dose.

Consider `Fc1ccc(C2=CCc3ccccc3N=C2N2CCN(C3CCCCC3)CC2)cc1.O=C(O)/C=C/C(=O)O`, for which the figures for the inhibition in vivo at 50 mg/kg in the assay on Mus musculus [1] and with Mus musculus [8] were over 71% and 84.6%, respectively. The inhibition in vivo at 10 mg/kg in the assay with Mus musculus [2] turned out to be 51%; with Mus musculus [6], 61.4%. For the same compound, the Control was found to be 295% with Mus musculus [3], 244% in the assay with Mus musculus [4], 334% with Mus musculus [5] and 343% in the assay on Mus musculus [7]. In the assay on Canis familiaris, 1 mg/kg produced 46% inhibition in vivo.

As to `Cl.Cl.OCCN1CCN(C2=Nc3ccccc3CC=C2c2ccccc2)CC1`, the values for the Inhibition with Mus musculus [9], in the assay with Mus musculus [10] and in the assay with Mus musculus [12] were under 30%, 31% and 31%, respectively. This compound also had an ED50 with Mus musculus [11] of over 100 mg/kg. In the assay on Mus musculus [13], this compound showed an Activity of 0.

Regarding `Cl.Cl.OCCN1CCN(C2=Nc3ccccc3CC=C2c2ccc(Br)cc2)CC1`, the Control was 181% in the assay with Mus musculus [3], 106% with Mus musculus [4], 291% with Mus musculus [5] and 335% in the assay on Mus musculus [7]. Moreover, the inhibition in vivo at 50 mg/kg in the assay with Mus musculus [14] was under 30%; in the assay with Mus musculus [8], 36.1%; in the assay on Mus musculus [16] it was 31%. This compound yielded an inhibition in vivo at 100 mg/kg with Mus musculus [15] of under 30%. In the assay on Canis familiaris, this compound had an inhibition in vivo at 1 mg/kg of 72.5%. Further, the inhibition in vivo at 10 mg/kg in the assay on Mus musculus [6] came out at 31.9%. In the assay on Mus musculus [13], this compound returned an Activity of 0.

For the compound `CN1CCN(C2=Nc3ccccc3CC=C2c2cccnc2)CC1`, the inhibition in vivo at 100 mg/kg in the assay with Mus musculus [15] is under 30%; in the assay with Mus musculus [17], under 30%; with Mus musculus [18], over 71%. In the assay on Mus musculus [13], this compound displayed an Activity of 0.
